Source: PubChem (several laboratories)
A selection: hits, their analogues and other compounds. The true share with any hit is near 6.8%.
M1 antagonist: antagonists of rat M1 muscarinic receptor; P08482; CHO-M1 cells, Fluo-4 calcium, ACh EC80 antagonist mode; stronger effect = lower value; B-score at 10 µM; hit rate 3.4% among 64,000; AID 628;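 active means calcium fluorescence response, raw or row-and-column corrected B-score, differing from the plate sample mean either way at a set confidence level, mostly lower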
MKP-1 inh: inhibitors of human MKP-1 phosphatase; hit rate 0.15% among 65,000; inhibition, %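 (compounds tested at a single concentration somewhere between 10 and 100 µM)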; recombinant MKP-1, OMFP hydrolysis fluorescence; P28562;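 active means inhibition above about 50%, limit read from the data; inconclusive means inhibition over screen mean plus 3 SD, below that limit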;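 further: 0% = DMSO max control wells and 100% = wells with enzyme stopped by NaOH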
Target sequence (P28562 whole entry, looked up): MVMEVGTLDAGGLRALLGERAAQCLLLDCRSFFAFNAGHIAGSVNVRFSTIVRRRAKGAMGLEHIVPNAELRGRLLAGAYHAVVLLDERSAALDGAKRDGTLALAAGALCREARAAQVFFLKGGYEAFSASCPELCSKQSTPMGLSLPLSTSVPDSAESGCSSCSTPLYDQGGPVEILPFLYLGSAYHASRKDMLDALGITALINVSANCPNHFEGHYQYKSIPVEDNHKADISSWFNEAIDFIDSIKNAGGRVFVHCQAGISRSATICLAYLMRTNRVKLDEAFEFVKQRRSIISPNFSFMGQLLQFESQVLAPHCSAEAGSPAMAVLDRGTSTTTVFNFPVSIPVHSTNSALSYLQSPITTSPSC
M1 agonist: activates the M1 muscarinic receptor; CHO-M1 cells, Fluo-4 calcium fluorescence, agonist mode; stronger effect = higher value; B-score at 10 µM; hit rate 3% among 64,000; AID 626;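 active means fluorescence rise, raw or as B-score row- and column-corrected plate score, outside the 99.7% band of its plate's samples, either direction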
Cdc25B inh: human M-phase inducer phosphatase 2 inhibition | hit rate 0.1% among 65,000 | recombinant Cdc25B, OMFP fluorescence Ex485/Em525 | inhibition, %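 (compounds tested at 10 µM final in the well)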 | P30305; in the data active means inhibition above about 50%
Her2 expr inh: Her2 kinase expression inhibition | AID 645 | SKBR-3 HER2 protein level, AlphaScreen, 18-24 h; stronger effect = lower value | P04626 | hit rate 0.69% among 65,000 | HER2 level % of control, % at 10 µM;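 active means HER2 level under 5% of the carrier-only control; inconclusive means no clear call, values can overlap the other calls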;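 further: 100% = DMSO carrier and 0% = 500 nM PU-H71 HSP90 inhibitor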
HEK293 NFkB inh: inhibitors of the PMA/ionomycin-induced NF-kB reporter in HEK293 cells. HEK-293 NF-kB luciferase reporter, luminescence. AID 465. hit rate 0.21% among 62,000. inhibition, % at 3 µM;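 active means inhibition above the mean of all tested compounds plus 3 SD, cut at about 40% in these data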;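 further: 0% = stimulated DMSO wells and 100% = 10 µM reference inhibitor 5653914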
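Timing: 1 h pretreatment, 16 h stimulation, 37 °C; system: HEK-293 cells with stable firefly luciferase reporter driven by four HIV NF-kB elements; doses: 3 µM once, 0.30% DMSO; measured by: luciferase luminescence; control set: DMSO and 10 µM reference inhibitor; repeats: single test; reagent: PMA plus ionomycin mix as NF-kB-activating stimulus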
M1 ag confirm: rat M1 muscarinic agonism, confirmation | fluorescence change (max-min) at 10 µM | shares compounds with M1 agonist | hit rate 19% among 1,700 | CHO-M1 cells, Fluo-4 calcium fluorescence, agonist mode; actives lie on both sides;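 active means fluorescence change differs from the solvent-only DMSO control mean at a set confidence level in both duplicate runs; inconclusive means differs from solvent-only control mean in just one of two runs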;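 further: an EC20 dose of acetylcholine follows compound addition during the same imaging run; raw fluorescence intensity difference in instrument units with no normalization to controls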
M4 ag counter: activates rat M4 receptor in counter-screen for M1 agonists. shares compounds with M1 agonist. CHO M4/Gqi5 cells, Fluo-4 calcium fluorescence, agonist mode; actives lie on both sides. fluorescence change (max-min) at 10 µM. hit rate 9% among 1,700. AID 1741;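 active means fluorescence change differing from the plate's solvent-only control wells at 99.7% confidence in both duplicates, whether higher or lower; inconclusive means differs from solvent controls in only one of two duplicates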
* = called active by the depositor.

`COc1ccccc1N1C(=O)C2C3C=CC(C3)C2C1=O` (configuration not stated) gave M1 antagonist 0.24, MKP-1 inh -6, M1 agonist 0.4, Cdc25B inh -6, Her2 expr inh 109 and HEK293 NFkB inh 18.
Screening CCCc1nc(SCC(=O)N2CCN(c3ccccc3)CC2)c2c(=O)n(C)c(=O)n(C)c2n1 returned M1 antagonist -8.1*, MKP-1 inh 10, M1 agonist 7.2*, Cdc25B inh -9, Her2 expr inh 57, HEK293 NFkB inh 0, M1 ag confirm -10 and M4 ag counter -59.
`COCCOC(=O)C1=C(C)NC(=O)NC1c1cn(-c2ccccc2)nc1-c1cccs1` (configuration not stated) gave M1 antagonist -2.1*, MKP-1 inh 5, M1 agonist 11*, Cdc25B inh -6, Her2 expr inh 101, HEK293 NFkB inh 8, M1 ag confirm inconclusive and M4 ag counter -38.
Screening CCCCOC(=O)C1CCCC(C(=O)OCCCC)N1 (configuration not stated) returned M1 antagonist -0.4, MKP-1 inh -3, M1 agonist -0.25, Cdc25B inh -18, Her2 expr inh 103 and HEK293 NFkB inh 3.
N#Cc1ccc(NC(=O)Nc2ccc(Cl)cc2)cc1 was read as M1 antagonist -0.34, MKP-1 inh 4, M1 agonist 3.1*, Cdc25B inh -5, Her2 expr inh 38, HEK293 NFkB inh -12, M1 ag confirm 29 and M4 ag counter 13.
`Cc1ccc(S(=O)(=O)N(Cc2cc3cc4c(cc3[nH]c2=O)OCCO4)CC2CCCO2)cc1` (configuration not stated) gave M1 antagonist 0.2, MKP-1 inh 5, M1 agonist -0.51, Cdc25B inh 2, Her2 expr inh 69 and HEK293 NFkB inh 4.
For CCCS(=O)(=O)N1CCN(CC2CC3C=CC2C3)CC1 (configuration not stated) the results were M1 antagonist 0.59, MKP-1 inh -1, M1 agonist 3.1*, Cdc25B inh -13, Her2 expr inh 81, HEK293 NFkB inh 18, M1 ag confirm -9.9 and M4 ag counter inconclusive.
`N#Cc1sc2nc(-c3ccccc3)cc(-c3ccco3)c2c1N` gave M1 antagonist 0.78, MKP-1 inh 27, M1 agonist 15*, Cdc25B inh 39, Her2 expr inh 87, HEK293 NFkB inh -6, M1 ag confirm 24 and M4 ag counter -11.
Screening CCOc1cc(-c2nc3ccccn3c2NCC2CCCO2)ccc1O (configuration not stated) returned M1 antagonist -1.8*, MKP-1 inh -3, M1 agonist 10*, Cdc25B inh -10, Her2 expr inh 92, HEK293 NFkB inh 15, M1 ag confirm -4.3 and M4 ag counter -10.
Screening CCn1c(SCC(=O)Nc2ccc(S(N)(=O)=O)cc2)nnc1-c1cccc(OC)c1 returned M1 antagonist -0.59, MKP-1 inh -23, M1 agonist -0.32, Cdc25B inh -10, Her2 expr inh 101 and HEK293 NFkB inh 14.
Cc1nc(Cc2nnc(SCc3nc(N)nc(Nc4ccccc4C)n3)o2)cs1 was read as M1 antagonist -0.35, MKP-1 inh 13, M1 agonist -0.29, Cdc25B inh -7, Her2 expr inh 95 and HEK293 NFkB inh 16.
For Cc1c(C(=O)NCCC2=CCCCC2)oc2ccc(S(=O)(=O)N3CCOCC3)cc12 the results were M1 antagonist -2.9*, MKP-1 inh 11, M1 agonist 15*, Cdc25B inh -7, Her2 expr inh 71, HEK293 NFkB inh 23, M1 ag confirm inconclusive and M4 ag counter -54.
For CCCCCOC(=O)c1ccccc1C(=O)O the results were M1 antagonist -0.33, MKP-1 inh -1, M1 agonist 3*, Cdc25B inh -22, Her2 expr inh 69, HEK293 NFkB inh 15, M1 ag confirm -9.3 and M4 ag counter inconclusive.
For c1ccc(N2CCN(Cc3cn4cccnc4n3)CC2)cc1 the results were M1 antagonist -0.092, MKP-1 inh -4, M1 agonist 0.27, Cdc25B inh 1, Her2 expr inh 114 and HEK293 NFkB inh -8.
`COc1cc(C2N(c3ccc(Cl)cc3)C(=O)C3CCCN32)cc(OC)c1OC` (configuration not stated) gave M1 antagonist 0.029, MKP-1 inh 9, M1 agonist -0.4, Cdc25B inh -11, Her2 expr inh 102 and HEK293 NFkB inh -6.
`[O-]/[N+](=C/c1cccnc1)c1ccc(Br)cc1` gave M1 antagonist -0.18, MKP-1 inh inconclusive, M1 agonist -1.2, Cdc25B inh 47, Her2 expr inh 99 and HEK293 NFkB inh 8.
`CCN(CC)c1ccc2c(c1)C(=O)N(C)C2=O` gave M1 antagonist -0.35, MKP-1 inh -1, M1 agonist 0.64, Cdc25B inh -1, Her2 expr inh 94 and HEK293 NFkB inh 1.
Screening Cc1cc(OCc2nnc(SCC(=O)OC3CCCCC3)o2)ccc1Cl returned M1 antagonist 0.13, MKP-1 inh -18, M1 agonist 4.6*, Cdc25B inh 2, Her2 expr inh 88, HEK293 NFkB inh -6, M1 ag confirm inconclusive and M4 ag counter inconclusive.
For Cc1nn(CC(N)=O)c(=O)c2ccccc12 the results were M1 antagonist -0.36, MKP-1 inh 8, M1 agonist 0.11, Cdc25B inh -7 and Her2 expr inh 69.
O/N=C1\CCc2cc(Cl)ccc21 was read as M1 antagonist -0.15, MKP-1 inh -18, M1 agonist 5.5*, Cdc25B inh -18, Her2 expr inh 96, M1 ag confirm 4.9 and M4 ag counter -7.3.
For CCc1nc2ccccc2n(CC)c1=O the results were M1 antagonist 0.0012, MKP-1 inh 29, M1 agonist 13*, Cdc25B inh 1, Her2 expr inh 79, HEK293 NFkB inh 9, M1 ag confirm -5.4 and M4 ag counter -48.
For Cc1cc(C(=O)CSc2nnc(-c3ccco3)o2)c(C)n1-c1ccc2c(c1)OCCO2 the results were M1 antagonist -0.29, MKP-1 inh 37, M1 agonist 12*, Cdc25B inh -6, Her2 expr inh 110, HEK293 NFkB inh 10, M1 ag confirm inconclusive and M4 ag counter -44.
Screening CC1Cc2ccccc2N1C(=O)CSc1nnc(-c2ccc(S(=O)(=O)N3CCCC3)cc2)o1 (configuration not stated) returned M1 antagonist -0.04, MKP-1 inh 10, M1 agonist -0.62, Cdc25B inh -6, Her2 expr inh 77 and HEK293 NFkB inh 2.
Screening Cc1ccc2[nH]c3c(c2c1)CN(C(=O)CN1CCN(Cc2ccc4c(c2)OCO4)CC1)CC3 returned M1 antagonist -1.6, MKP-1 inh 13, M1 agonist 0.065, Cdc25B inh -6, Her2 expr inh 104 and HEK293 NFkB inh 9.
